m-calpain inh – blocks pig calpain II enzyme activity; inhibition, % at 16 µM; purified calpain II, fluorogenic peptide substrate, 30 min; 0.37% of 220,000 active; AID 1236;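 active means inhibition above about 50%, limit read from the data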
KLK5 inh – inhibitors of human kallikrein 5; inhibition, % at 5 µM; Q9Y337; recombinant hK5, fluorogenic AMC substrate cleavage; 0.59% of 210,000 active; AID 873;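 active means inhibition of 40% or more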;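 further: 0% = enzyme controls without compound and 100% = no-enzyme blanks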
FXIIa inh 1536 – factor XIIa (human) inhibition; P00748; inhibition, % at 5 µM; 0.3% of 220,000 active; purified FXIIa, Boc-QGR-AMC fluorogenic substrate, 2 h; in the data active means inhibition above about 40%;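 further: 0% = enzyme with no compound and 100% = blank without enzyme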
Target sequence (P00748 20-372 limits assumed): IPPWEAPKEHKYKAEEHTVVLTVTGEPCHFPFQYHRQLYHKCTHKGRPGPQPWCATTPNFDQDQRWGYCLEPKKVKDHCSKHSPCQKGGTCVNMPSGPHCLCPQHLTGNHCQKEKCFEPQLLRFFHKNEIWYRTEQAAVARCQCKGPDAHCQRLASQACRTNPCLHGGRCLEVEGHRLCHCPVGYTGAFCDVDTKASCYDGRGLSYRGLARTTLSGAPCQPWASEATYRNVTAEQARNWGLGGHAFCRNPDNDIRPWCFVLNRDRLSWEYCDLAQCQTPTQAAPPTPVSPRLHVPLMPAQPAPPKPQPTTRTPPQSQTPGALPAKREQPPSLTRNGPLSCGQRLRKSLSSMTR
Target sequence (P00748 373-615 limits assumed): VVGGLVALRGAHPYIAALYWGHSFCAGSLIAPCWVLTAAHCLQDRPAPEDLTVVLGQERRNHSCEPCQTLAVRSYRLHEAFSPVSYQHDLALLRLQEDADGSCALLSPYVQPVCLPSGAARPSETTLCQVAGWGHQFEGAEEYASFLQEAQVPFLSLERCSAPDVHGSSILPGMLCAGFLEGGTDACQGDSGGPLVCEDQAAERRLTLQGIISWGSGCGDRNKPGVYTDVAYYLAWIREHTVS
thrombin 1536 – inhibitors of human thrombin | alpha-thrombin, Boc-VPR-AMC fluorogenic substrate cleavage | inhibition, % at 5 µM | 0.26% of 220,000 active;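 active means inhibition at or above 40%; inactive means inhibition below 40%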;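 further: 0% = enzyme with no compound and 100% = wells without enzyme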
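Test system: human alpha-thrombin; medium: pH 7.5 Tris-saline with Tween 20; times: reaction at room temperature; signal: AMC fluorescence at 355 nm excitation and 460 nm emission; also added: Boc-VPR-AMC substrate, 15 µM final; dosing: one concentration per compound, 5 µM, with 0.2% DMSO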
FXIa inh – factor XIa (human) inhibition | inhibition, % at 5 µM | AID 798 | purified FXIa, Boc-Glu-Ala-Arg-AMC fluorogenic substrate | P03951 | 0.14% of 220,000 active;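 active means inhibition of at least 40%; inactive means inhibition below 40%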;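 further: fluorescence of freed AMC excited at 355 nm; 0% = enzyme without compound and 100% = no enzyme blank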
Furin inh – blocks human furin protease activity. P09958. purified furin, fluorogenic substrate cleavage. inhibition, % at 20 µM or 30 µM. 0.061% of 220,000 active. AID 463115; in the data active means inhibition above about 25%
Numbers without * were called inactive; . = no result shown. The list is not random: actives were taken first. Their share in the collection is about 1.4%.

SMILES	m-calpain inh	KLK5 inh	FXIIa inh 1536	thrombin 1536	FXIa inh	Furin inh
CCOC(=O)c1cn(Cc2ccccc2)nn1	6	-5	50*	-6	36	-7
Cc1cc(C(=O)OCC(=O)c2cccc([N+](=O)[O-])c2)c2cccc(C)c2n1	-286	-11	3	61*	-13	-10
Cc1onc(-c2ccccc2)c1C(=O)N(Cc1ccco1)Cc1cccs1	32	31	21	14	40*	11
COc1cc(OC)cc(-c2nc3ccccc3c(=O)o2)c1	-29	-4	22	1	-1	-18
O=C(COC(=O)Cc1ccccc1F)Nc1ccc2c(c1)OCCO2	25	-12	2	-9	-3	-13
C/C(=N\NC(=O)C(C)Nc1cccc(Cl)c1)c1ccc([N+](=O)[O-])cc1 (centres undefined)	6	-9	14	1	15	-12
COc1ccc(C(=O)N/N=C/c2ccc(OC(=O)c3ccccc3)cc2)cc1	7	-5	1	-1	-3	-7
CC(NC(=O)CN(C1CCCCC1)S(C)(=O)=O)c1ccccc1 (centres undefined)	28	36	18	61*	18	-21
CNC(=S)Nc1cccc(C(=O)OC)c1	17	51*	32	9	5	-6
NCCCC(=O)N1c2ccccc2Sc2ccccc21	-18	-2	6	-4	-3	-17
CN(C)S(=O)(=O)N1CCN(c2cccc(Cl)c2)CC1	17	83*	15	25	-8	-14
CC(C)(C)c1nc(SCC(=O)c2ccccc2)c2ccccc2n1	52*	-5	8	2	-4	2
Cc1ccc(NC(=O)c2cccc(N3C(=O)C4C5CCC(C5)C4C3=O)c2)c(C)c1 (centres undefined)	-9	0	5	2	13	-19
COc1ccc(N2CCN(C(c3cccs3)C(C)NS(C)(=O)=O)CC2)cc1 (centres undefined)	51*	2	13	-4	-2	-26
O=C1CC(=C2c3ccccc3-c3ccccc32)C(=O)N1CCCCN1CCN(c2ccccc2)CC1	-96	-14	13	-3	4	28*
CCOC(=O)CN1N=C(/C=C/c2ccc(C(C)C)cc2)CCC1=O	55*	-4	6	-22	-4	-24
COc1ccc(-n2c(C)c(C(C)=O)c(C(C)=O)c2C)cc1OC	14	-20	8	1	6	-12
FC(F)(F)c1cccc(N2CCN(C(=S)NC3CCCC3)CC2)c1	52*	-33	18	-4	14	-21
Cc1cc(C)cc(Oc2nc(-c3ccccc3)cc(C)c2S(C)(=O)=O)c1	50*	-1	15	-2	-13	-9
COc1ccc(OCCNc2cc(N3CCOCC3)ccc2[N+](=O)[O-])cc1	93*	-23	0	0	-8	-8
O=C(CSc1nc2ccccc2s1)N1CCOCC1	3	-11	21	-4	4	-21
COc1ccc(C(C)C)cc1S(=O)(=O)Nc1ccncc1	10	26	23	46*	26	-7
COc1ccc(CCNC(=O)C(=O)NCc2ccccn2)cc1	9	6	8	-2	1	-5
Cc1c(NC(=O)c2ccc(Br)o2)cccc1C(=O)O	0	6	45*	1	19	-16
FC(F)(F)c1cccc(NCc2n[nH]c(=S)n2C2CCCCC2)c1	56*	-5	7	-8	-3	-20
SMILES	m-calpain inh	KLK5 inh	FXIIa inh 1536	thrombin 1536	FXIa inh	Furin inh
CCCn1c(SCC(=O)N2CCCc3ccccc32)nc2c1c(=O)n(C)c(=O)n2C	.	.	.	.	.	-26
C=CCNC(=O)CN1C2CCCC1CC(NC(=O)c1ccccc1C)C2 (centres undefined)	20	12	8	-3	1	-15
Nc1nccnc1C(=O)N/N=C/c1ccco1	-1	2	11	-1	1	-17
NC(CC(=O)O)c1ccc(Br)cc1 (centres undefined)	16	-5	-11	-3	4	1
CCOC(=O)c1ccc(NC(=O)CC2C(=O)OCCN2CC)cc1 (centres undefined)	-16	3	12	2	1	-22
CCCc1nc(SC2CCCC2)c2c(=O)n(C)c(=O)n(C)c2n1	2	-6	12	-2	1	-11
O=S(=O)(N1CCCCC1)N1CCN(c2ccccc2F)CC1	22	6	48*	1	15	-22
OCC1(CCc2ccccc2)CCN(Cc2ccccc2Cl)CC1	15	.	11	4	4	-17
Cc1ccc(-c2cc(Cc3cccs3)c(=O)[nH]n2)cc1	30	-1	1	-3	-3	-14
C=CCN1C(=O)C(O)(CC(=O)c2ccc(OC)cc2OC)c2cc(Br)ccc21 (centres undefined)	15	-4	-5	-9	-10	-14
O=C(OCCN1C(=O)c2ccccc2C1=O)c1ccc(S(=O)(=O)N2CCCCCC2)cc1	68*	-1	-11	2	0	-21
Cc1ccccc1NNC(=O)C(=O)NNc1ccccc1C	13	50*	34	18	16	-7
CCCN1CCC(NCc2cn(C)nc2-c2ccc(Oc3ccccc3)cc2)CC1	2	45*	34	1	21	-2
CSc1nc(-c2ccccc2)nc(N2CCOCC2)c1C(C)=O	32	19	35	50*	29	-6
COc1cc(/C=N/Nc2nc(Nc3ccccc3)nc(N3CCOCC3)n2)ccc1OC(=O)c1ccco1	-112	-8	3	4	-4	-24
COC(=O)c1c(NC(=O)c2ccc(Br)s2)sc2c1CCC2	-83	2	55*	10	27	-20
CCCOc1cccc(C(=O)N(Cc2ccco2)C2CCS(=O)(=O)C2)c1 (centres undefined)	10	22	15	57*	9	-23
COc1ccc(-n2c(=S)[nH]c3cc(C(=O)Nc4ccc(OC)c(OC)c4)ccc3c2=O)cc1	60*	-39	10	2	8	-21
CCCOc1ccc(C2NC(=O)NC2=O)cc1 (centres undefined)	7	-23	5	0	-6	27*
COc1ccc2[nH]c3c(NCCN(C(C)C)C(C)C)ncnc3c2c1	-376	-62	10	1	7	-13
CC1=NN(C(C#N)c2ccc([N+](=O)[O-])cc2)C(C)(C)C1 (centres undefined)	8	57*	28	22	50*	-4
Cc1cc(NC(=O)CN2CCCCC2)no1	-9	-7	1	.	-1	-19
O=C(Nc1cccc([N+](=O)[O-])c1)c1ccc(-c2ccccc2)cc1	-10	1	12	3	0	-17
